Laboratory results: ChEMBL document CHEMBL1781935, “Amberlite-IRA-402 (OH) ion exchange resin mediated synthesis of indolizines, pyrrolo [1,2-a] quinolines and isoquinolines: antibacterial and antifungal evaluation of the products” (2011)
Converted amounts (≈) assume the structure as drawn. The source made the active and inactive calls. The calls are words filed in the database; no cut-off is given here.

How the values were obtained:
Micrococcus luteus [1] = experiment: Antibacterial activity against Micrococcus luteus AGD1; format: functional
Summary of the method: (§1)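 MIC by broth and agar dilution. Broth: 0.1 ml suspension (2 × 10^6 cfu/ml) in Mueller-Hinton broth with test drug at 1–1000 µg/ml, 37 °C overnight. Agar: serial drug dilutions in Mueller-Hinton agar, spot-inoculated with 2 × 10^6 cfu/spot, 37 °C for 24 h. MIC was the lowest concentration with no visible growth. Antibiotic controls were included.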

Vibrio cholerae [2] = experiment: Antibacterial activity against Vibrio cholerae isolate 7201; format: functional
Vibrio cholerae [3] = experiment: Antibacterial activity against Vibrio cholerae isolate 720 at 1 to 1000 ug/ml after overnight incubation by disc diffusion method; format: functional
Salmonella typhi [4] = experiment: Antibacterial activity against Salmonella typhi DIRW; format: functional, Salmonella enterica subsp. enterica serovar Typhi; details: Salmonella enterica
Shigella flexneri [5] = experiment: Antibacterial activity against Shigella flexneri DN13; format: functional; summary of the method: as §1
Cryptococcus neoformans [6] = experiment: Antifungal activity against […] at 1 to 1500 ug/ml after 96 hrs by disc diffusion method; format: functional, organism-based
Summary of the method: (§2)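 Disc diffusion on Sabouraud dextrose agar. Plates seeded with 0.1 ml fungal spore suspension (2 × 10^5 spores/ml). Sterile 6 mm discs were impregnated with compound solutions at 1–1500 µg/ml and incubated at 28 °C for 96 h. Read-out was the clear inhibition zone. Strains were clinical isolates.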

Shigella flexneri [7] = experiment: Antibacterial activity against Shigella flexneri DN13 at 1 to 1000 ug/ml after overnight incubation by disc diffusion method; format: functional
Summary of the method: (§3)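 Disc diffusion on Mueller-Hinton agar. Plates seeded with 0.1 ml bacterial suspension (2 × 10^6 cfu/ml). Sterile 6 mm paper discs were impregnated with compound solutions at 1–1000 µg/ml and incubated at 37 °C overnight. Read-out was the diameter of the clear inhibition zone. Stocks were 1 mg/ml in 4% Tween 80 or 4% propylene glycol.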

Staphylococcus aureus [8] = experiment: Antibacterial activity against Staphylococcus aureus ATCC 25923; format: functional; summary of the method: as §1
Staphylococcus aureus [9] = experiment: Antibacterial activity against Staphylococcus aureus ATCC 25923 at 1 to 1000 ug/ml after overnight incubation by disc diffusion method; format: functional; summary of the method: as §3
Bacillus subtilis [10] = experiment: Antibacterial activity against Bacillus subtilis UC564 at 1 to 1000 ug/ml after overnight incubation by disc diffusion method; format: functional; summary of the method: as §3
Vibrio parahaemolyticus [11] = experiment: Antibacterial activity against Vibrio parahaemolyticus isolate 72016; format: functional; summary of the method: as §1
Bacillus subtilis [12] = experiment: Antibacterial activity against Bacillus subtilis UC564; format: functional; summary of the method: as §1
Aspergillus niger [13] = experiment: Antifungal activity against Aspergillus niger after 96 hrs; format: functional
Summary of the method: (§4)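 Clinical isolates grown on Sabouraud dextrose agar at 28 °C. MIC was set by broth dilution in Sabouraud dextrose broth (0.1 ml of 2 × 10^5 spores/ml, 1–1500 µg/ml) or by agar dilution (2 × 10^5 spores/spot), with an antibiotic control, at 28 °C for 96 h. The lowest concentration with no visible growth was taken.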

Pseudomonas aeruginosa [14] = experiment: Antibacterial activity against Pseudomonas aeruginosa ATCC 27853; format: functional; summary of the method: as §1
Enterococcus faecalis [15] = experiment: Antibacterial activity against Enterococcus faecalis isolate 29212 at 1 to 1000 ug/ml after overnight incubation by disc diffusion method; format: functional; summary of the method: as §3
Candida tropicalis [16] = experiment: Antifungal activity against Candida tropicalis at 1 to 1500 ug/ml after 96 hrs by disc diffusion method; format: functional; summary of the method: as §2
Candida albicans [17] = experiment: Antifungal activity against Candida albicans after 96 hrs; format: functional; summary of the method: as §4
Micrococcus luteus [18] = experiment: Antibacterial activity against Micrococcus luteus AGD1 at 1 to 1000 ug/ml after overnight incubation by disc diffusion method; format: functional; summary of the method: as §3
Vibrio cholerae [19] = experiment: Antibacterial activity against Vibrio cholerae isolate 7201 at 1 to 1000 ug/ml after overnight incubation by disc diffusion method; format: functional
Escherichia coli [20] = experiment: Antibacterial activity against Escherichia coli ATCC 25938 at 1 to 1000 ug/ml after overnight incubation by disc diffusion method; format: functional; summary of the method: as §3
Aspergillus niger [21] = experiment: Antifungal activity against Aspergillus niger at 1 to 1500 ug/ml after 96 hrs by disc diffusion method; format: functional; summary of the method: as §2
Klebsiella pneumoniae [22] = experiment: Antibacterial activity against Klebsiella pneumoniae isolate J/1/4; format: functional; summary of the method: as §1
Candida albicans [23] = experiment: Antifungal activity against Candida albicans after 96 hrs by dry weight calculation; format: functional, organism-based
Summary of the method: (§5)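 Fungicidal testing with double-fold drug dilutions in Sabouraud dextrose broth. Tubes inoculated with 1 ml spore suspension (2 × 10^5 spores/ml) and shaken at 200 rpm at 28 °C for 96 h. Drug was added at mid-logarithmic growth. Growth was measured as sample dry weight after drying at 60 °C.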

Candida tropicalis [24] = experiment: Antifungal activity against Candida tropicalis after 96 hrs; format: functional; summary of the method: as §4
Shigella dysenteriae [25] = experiment: Antibacterial activity against Shigella dysenteriae isolate 3; format: functional
Vibrio parahaemolyticus [26] = experiment: Antibacterial activity against Vibrio parahaemolyticus isolate 72016 at 1 to 1000 ug/ml after overnight incubation by disc diffusion method; format: functional; summary of the method: as §3
Enterococcus faecalis [27] = experiment: Antibacterial activity against Streptococcus faecalis isolate 29212; format: functional; summary of the method: as §1
Pseudomonas aeruginosa [28] = experiment: Antibacterial activity against Pseudomonas aeruginosa ATCC 27853 at 1 to 1000 ug/ml after overnight incubation by disc diffusion method; format: functional; summary of the method: as §3
Shigella dysenteriae [29] = experiment: Antibacterial activity against Shigella dysenteriae isolate 3 at 1 to 1000 ug/ml after overnight incubation by disc diffusion method; format: functional
Salmonella typhimurium [30] = experiment: Antibacterial activity against Salmonella Typhimurium isolate 11; format: functional, Salmonella enterica subsp. enterica serovar Typhimurium; details: Salmonella enterica; summary of the method: as §1
Klebsiella pneumoniae [31] = experiment: Antibacterial activity against Klebsiella pneumoniae isolate J/1/4 at 1 to 1000 ug/ml after overnight incubation by disc diffusion method; format: functional; summary of the method: as §3
Candida albicans [32] = experiment: Antifungal activity against Candida albicans at 1 to 1500 ug/ml after 96 hrs by disc diffusion method; format: functional; summary of the method: as §2
Aspergillus niger [33] = experiment: Antifungal activity against Aspergillus niger after 96 hrs by dry weight calculation; format: functional, organism-based; summary of the method: as §5
Salmonella typhi [34] = experiment: Antibacterial activity against Salmonella typhi DIRW at 1 to 1000 ug/ml after overnight incubation by disc diffusion method; format: functional; details: Salmonella enterica subsp. enterica serovar Typhi
Salmonella typhimurium [35] = experiment: Antibacterial activity against Salmonella Typhimurium isolate 11 at 1 to 1000 ug/ml after overnight incubation by disc diffusion method; format: functional, organism-based; details: Salmonella enterica subsp. enterica serovar Typhimurium; summary of the method: as §3
Escherichia coli [36] = experiment: Antibacterial activity against Escherichia coli ATCC 25938; format: functional; summary of the method: as §1
Cryptococcus neoformans [37] = experiment: Antifungal activity against […] after 96 hrs; format: functional; summary of the method: as §4

Q: How did the MIC (Micrococcus luteus [1]) turn out when `O=C(c1ccccc1)c1c(-c2ccccc2)cc2c3ccccc3ccn12` was run?
A: Its MIC is 500 µg/mL (≈ 1440 µM).

Q: And the MIC (Vibrio cholerae [2])?
A: The MIC was 64 µg/mL (≈ 184 µM).

Q: What about the “diameter of the inhibition zone (DIZ)” value (Vibrio cholerae [3]) of the same compound?
A: Its value is 9 mm.

Q: What about the MIC (Salmonella typhi [4]) of the same compound?
A: The MIC was > 500 µg/mL.

Q: And the MIC (Shigella flexneri [5])?
A: The MIC was 500 µg/mL (≈ 1440 µM).

Q: What about the “diameter of the inhibition zone (DIZ)” value (Cryptococcus neoformans [6]) of the same compound?
A: The value was “inactive”.

Q: And the “diameter of the inhibition zone (DIZ)” value (Shigella flexneri [7])?
A: The value was “inactive”.

Q: What about the MIC (Staphylococcus aureus [8]) of the same compound?
A: Its MIC is 128 µg/mL (≈ 368 µM).

Q: And the “diameter of the inhibition zone (DIZ)” value (Staphylococcus aureus [9])?
A: The value was 8.5 mm.

Q: And the “diameter of the inhibition zone (DIZ)” value (Bacillus subtilis [10])?
A: The value was 10.2 mm.

Q: And the MIC (Vibrio parahaemolyticus [11])?
A: The MIC was 500 µg/mL (≈ 1440 µM).

Q: And the MIC (Bacillus subtilis [12])?
A: The MIC was 32 µg/mL (≈ 92.1 µM).

Q: What about the MIC (Aspergillus niger [13]) of the same compound?
A: Its MIC is 500 µg/mL (≈ 1440 µM).

Q: And the MIC (Pseudomonas aeruginosa [14])?
A: Its MIC is 128 µg/mL (≈ 368 µM).

Q: What about the “diameter of the inhibition zone (DIZ)” value (Enterococcus faecalis [15]) of the same compound?
A: The value was “inactive”.

Q: What about the “diameter of the inhibition zone (DIZ)” value (Candida tropicalis [16]) of the same compound?
A: The value was 10 mm.

Q: What about the MIC (Candida albicans [17]) of the same compound?
A: Its MIC is 500 µg/mL (≈ 1440 µM).

Q: What about the “diameter of the inhibition zone (DIZ)” value (Micrococcus luteus [18]) of the same compound?
A: Its value is “inactive”.

Q: And the “diameter of the inhibition zone (DIZ)” value (Vibrio cholerae [19])?
A: Its value is 9 mm.

Q: What about the “diameter of the inhibition zone (DIZ)” value (Escherichia coli [20]) of the same compound?
A: Its value is 10 mm.

Q: And the “diameter of the inhibition zone (DIZ)” value (Aspergillus niger [21])?
A: Its value is 12 mm.

Q: What about the MIC (Klebsiella pneumoniae [22]) of the same compound?
A: The MIC was 64 µg/mL (≈ 184 µM).

Q: What about the Activity (Candida albicans [23]) of the same compound?
A: Its Activity is “Dose-dependent effect”.

Q: And the MIC (Candida tropicalis [24])?
A: Its MIC is 1000 µg/mL (≈ 2880 µM).

Q: What about the MIC (Shigella dysenteriae [25]) of the same compound?
A: Its MIC is 128 µg/mL (≈ 368 µM).

Q: What about the “diameter of the inhibition zone (DIZ)” value (Vibrio parahaemolyticus [26]) of the same compound?
A: Its value is “inactive”.

Q: And the MIC (Enterococcus faecalis [27])?
A: The MIC was 500 µg/mL (≈ 1440 µM).

Q: And the “diameter of the inhibition zone (DIZ)” value (Pseudomonas aeruginosa [28])?
A: The value was 8.1 mm.

Q: What about the “diameter of the inhibition zone (DIZ)” value (Shigella dysenteriae [29]) of the same compound?
A: The value was 8 mm.

Q: What about the MIC (Salmonella typhimurium [30]) of the same compound?
A: Its MIC is > 500 µg/mL.

Q: What about the “diameter of the inhibition zone (DIZ)” value (Klebsiella pneumoniae [31]) of the same compound?
A: The value was 10.5 mm.

Q: And the “diameter of the inhibition zone (DIZ)” value (Candida albicans [32])?
A: Its value is 30 mm.

Q: And the Activity (Aspergillus niger [33])?
A: The Activity was “Dose-dependent effect”.

Q: What about the “diameter of the inhibition zone (DIZ)” value (Salmonella typhi [34]) of the same compound?
A: Its value is “inactive”.

Q: What about the “diameter of the inhibition zone (DIZ)” value (Salmonella typhimurium [35]) of the same compound?
A: Its value is “inactive”.

Q: What about the MIC (Escherichia coli [36]) of the same compound?
A: The MIC was 32 µg/mL (≈ 92.1 µM).

Q: With `OC(Cn1cncn1)(Cn1cncn1)c1ccc(F)cc1F` [FLUCONAZOLE] as the compound, how does the MIC (Aspergillus niger [13]) read?
A: Its MIC is 10 µg/mL (≈ 32.7 µM).

Q: What about the MIC (Candida albicans [17]) of the same compound?
A: Its MIC is 4 µg/mL (≈ 13.1 µM).

Q: And the MIC (Candida tropicalis [24])?
A: The MIC was 8 µg/mL (≈ 26.1 µM).

Q: What about the MIC (Cryptococcus neoformans [37]) of the same compound?
A: The MIC was 8 µg/mL (≈ 26.1 µM).
